Assay results taken from ChEMBL document CHEMBL5705890, “Antitumor activity of an allosteric inhibitor of centromere-associated protein-E” (Proc Natl Acad Sci U S A, 2010).

Key:
[1] = molecular target: T1, Centromere-associated protein E (Homo sapiens, UniProt Q02224); test: Inhibition of ATPase activity of C-terminal 6-his-tagged CENP-E (2 to 340 residues)(unknown origin) expressed in Escherichia coli BL21(DE3) in presence of ATP
[2] = molecular target: T1, Centromere-associated protein E; test: Uncompetitive binding affinity to C-terminal 6-his-tagged CENP-E (2 to 340 residues)(unknown origin) expressed in Escherichia coli BL21(DE3) assessed as apparent inhibition constant in presence of ATP; conditions: read-out: Ki(app)
[3] = test system: 5637; test: Anticancer activity against human 5637 cells assessed as cell growth inhibition measured after 72 hrs by DAPI staining based analysis; format: functional
Method in brief: (§1)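 Cells were seeded and, after 24 h, DNA content was read as T0. Cells were then exposed to varying drug concentrations for a further 72 h (T72). Fixed cells were DAPI-stained and DNA content measured by automated imaging. T72 values were normalized to T0. GI50 is the concentration giving 50% growth inhibition between T0 and Ymax, obtained by curve fitting.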

[4] = test system: A-427; test: Anticancer activity against human A-427 cells assessed as cell growth inhibition measured after 72 hrs by DAPI staining based analysis; format: functional; method in brief: as §1
[5] = test system: AGS; test: Anticancer activity against human AGS cells assessed as cell growth inhibition measured after 72 hrs by DAPI staining based analysis; format: functional; method in brief: as §1
[6] = test system: AN3-CA; test: Anticancer activity against human AN3-CA cells assessed as cell growth inhibition measured after 72 hrs by DAPI staining based analysis; format: functional; method in brief: as §1
[7] = test system: BFTC-905; test: Anticancer activity against human BFTC-905 cells assessed as cell growth inhibition measured after 72 hrs by DAPI staining based analysis; format: functional; method in brief: as §1
[8] = test system: BT-20; test: Anticancer activity against human BT-20 cells assessed as cell growth inhibition measured after 72 hrs by DAPI staining based analysis; format: functional
Method in brief: (§2)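 Cells were seeded, and DNA content at 24 h after seeding (T0) was read by imaging of fixed, DAPI-stained cells. Cells were then exposed to a range of drug concentrations for a further 72 h (T72) and DNA content was read again. T72 values were normalized to T0, and GI50 was taken from curve fits as the concentration giving 50% growth inhibition relative to T0 and Ymax.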

[9] = test system: C3A; test: Anticancer activity against human C3A cells assessed as cell growth inhibition measured after 72 hrs by DAPI staining based analysis; format: functional; method in brief: as §2
[10] = test system: CGTH-W-1; test: Anticancer activity against human CGTH-W-1 cells assessed as cell growth inhibition measured after 72 hrs by DAPI staining based analysis; format: functional; method in brief: as §2
[11] = test system: Detroit 562; test: Anticancer activity against human Detroit 562 cells assessed as cell growth inhibition measured after 72 hrs by DAPI staining based analysis; format: functional
Method in brief: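 Cells seeded, DAPI-stained DNA content of fixed cells read by imaging 24 h after seeding (T0), and again after a further 72 h exposure to a range of drug concentrations (T72). T72 values were normalized to T0. Curve fits gave the concentration producing 50% growth inhibition relative to T0 and Ymax (GI50).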

[12] = test system: HuT78; test: Anticancer activity against human HuT78 cells assessed as cell growth inhibition measured after 72 hrs by DAPI staining based analysis; format: functional
[13] = test system: NCI-H630; test: Anticancer activity against human NCI-H630 cells assessed as cell growth inhibition measured after 72 hrs by DAPI staining based analysis; format: functional
[14] = test system: SCaBER; test: Anticancer activity against human SCaBER cells assessed as cell growth inhibition measured after 72 hrs by DAPI staining based analysis; format: functional
[15] = test system: SJRH30; test: Anticancer activity against human SJRH30 cells assessed as cell growth inhibition measured after 72 hrs by DAPI staining based analysis; format: functional
[16] = test system: SNU-475; test: Anticancer activity against human SNU-475 cells assessed as cell growth inhibition measured after 72 hrs by DAPI staining based analysis; format: functional
[17] = test system: SW1463; test: Anticancer activity against human SW1463 cells assessed as cell growth inhibition measured after 72 hrs by DAPI staining based analysis; format: functional
[18] = test system: SW756; test: Anticancer activity against human SW756 cells assessed as cell growth inhibition measured after 72 hrs by DAPI staining based analysis; format: functional
[19] = test system: UACC-62; test: Anticancer activity against human UACC-62 cells assessed as cell growth inhibition measured after 72 hrs by DAPI staining based analysis; format: functional
[20] = test system: WiDr; test: Anticancer activity against human WiDr cells assessed as cell growth inhibition measured after 72 hrs by DAPI staining based analysis; format: functional
[21] = test system: C3A; test: Anticancer activity against human C3A cells assessed as cell doubling measured for 72 hrs by DAPI staining based analysis; format: functional
[22] = Anticancer activity against human C4-1 cells assessed as cell doubling measured for 72 hrs by DAPI staining based analysis; format: functional
[23] = test system: C-4-II; test: Anticancer activity against human C-4-II cells assessed as cell doubling measured for 72 hrs by DAPI staining based analysis; format: functional
[24] = test system: Capan-2; test: Anticancer activity against human Capan-2 cells assessed as cell doubling measured for 72 hrs by DAPI staining based analysis; format: functional
[25] = test system: CGTH-W-1; test: Anticancer activity against human CGTH-W-1 cells assessed as cell doubling measured for 72 hrs by DAPI staining based analysis; format: functional
[26] = test system: HCC1954; test: Anticancer activity against human HCC1954 cells assessed as cell doubling measured for 72 hrs by DAPI staining based analysis; format: functional
[27] = test system: JEG-3; test: Anticancer activity against human JEG-3 cells assessed as cell doubling measured for 72 hrs by DAPI staining based analysis; format: functional
[28] = test system: MDA-MB-453; test: Anticancer activity against human MDA-MB-453 cells assessed as cell doubling measured for 72 hrs by DAPI staining based analysis; format: functional
[29] = test system: NCI-H146; test: Anticancer activity against human NCI-H146 cells assessed as cell doubling measured for 72 hrs by DAPI staining based analysis; format: functional
[30] = test system: NCI-H187; test: Anticancer activity against human NCI-H187 cells assessed as cell doubling measured for 72 hrs by DAPI staining based analysis; format: functional
[31] = test system: OVCAR-3; test: Anticancer activity against human OVCAR-3 cells assessed as cell doubling measured for 72 hrs by DAPI staining based analysis; format: functional
[32] = test system: OVCAR-8; test: Anticancer activity against human OVCAR-8 cells assessed as cell doubling measured for 72 hrs by DAPI staining based analysis; format: functional
[33] = Anticancer activity against human RDES cells assessed as cell doubling measured for 72 hrs by DAPI staining based analysis; format: functional, RD-ES
[34] = test system: SF-539; test: Anticancer activity against human SF-539 cells assessed as cell doubling measured for 72 hrs by DAPI staining based analysis; format: functional
[35] = test system: SK-UT-1; test: Anticancer activity against human SK-UT-1 cells assessed as cell doubling measured for 72 hrs by DAPI staining based analysis; format: functional
[36] = test system: SW-403; test: Anticancer activity against human SW403 cells assessed as cell doubling measured for 72 hrs by DAPI staining based analysis; format: functional
[37] = test system: NCI-H460; test: Antitumor activity against human NCI-H460 cells in xenograft model assessed as difference between median time to endpoint time of treated versus control group at 125 mg/kg; format: functional
[38] = test system: MCF7; test: Antitumor activity against human MCF7 cells in xenograft model assessed as tumor growth delay at 62.5 mg/kg relative to control; format: functional
[39] = test system: SK-OV-3; test: Antitumor activity against human SK-OV-3 cells in xenograft model assessed as tumor growth delay at 62.5 mg/kg relative to control; format: functional

T1 sequence (Q02224 whole entry, the tested form may be a part): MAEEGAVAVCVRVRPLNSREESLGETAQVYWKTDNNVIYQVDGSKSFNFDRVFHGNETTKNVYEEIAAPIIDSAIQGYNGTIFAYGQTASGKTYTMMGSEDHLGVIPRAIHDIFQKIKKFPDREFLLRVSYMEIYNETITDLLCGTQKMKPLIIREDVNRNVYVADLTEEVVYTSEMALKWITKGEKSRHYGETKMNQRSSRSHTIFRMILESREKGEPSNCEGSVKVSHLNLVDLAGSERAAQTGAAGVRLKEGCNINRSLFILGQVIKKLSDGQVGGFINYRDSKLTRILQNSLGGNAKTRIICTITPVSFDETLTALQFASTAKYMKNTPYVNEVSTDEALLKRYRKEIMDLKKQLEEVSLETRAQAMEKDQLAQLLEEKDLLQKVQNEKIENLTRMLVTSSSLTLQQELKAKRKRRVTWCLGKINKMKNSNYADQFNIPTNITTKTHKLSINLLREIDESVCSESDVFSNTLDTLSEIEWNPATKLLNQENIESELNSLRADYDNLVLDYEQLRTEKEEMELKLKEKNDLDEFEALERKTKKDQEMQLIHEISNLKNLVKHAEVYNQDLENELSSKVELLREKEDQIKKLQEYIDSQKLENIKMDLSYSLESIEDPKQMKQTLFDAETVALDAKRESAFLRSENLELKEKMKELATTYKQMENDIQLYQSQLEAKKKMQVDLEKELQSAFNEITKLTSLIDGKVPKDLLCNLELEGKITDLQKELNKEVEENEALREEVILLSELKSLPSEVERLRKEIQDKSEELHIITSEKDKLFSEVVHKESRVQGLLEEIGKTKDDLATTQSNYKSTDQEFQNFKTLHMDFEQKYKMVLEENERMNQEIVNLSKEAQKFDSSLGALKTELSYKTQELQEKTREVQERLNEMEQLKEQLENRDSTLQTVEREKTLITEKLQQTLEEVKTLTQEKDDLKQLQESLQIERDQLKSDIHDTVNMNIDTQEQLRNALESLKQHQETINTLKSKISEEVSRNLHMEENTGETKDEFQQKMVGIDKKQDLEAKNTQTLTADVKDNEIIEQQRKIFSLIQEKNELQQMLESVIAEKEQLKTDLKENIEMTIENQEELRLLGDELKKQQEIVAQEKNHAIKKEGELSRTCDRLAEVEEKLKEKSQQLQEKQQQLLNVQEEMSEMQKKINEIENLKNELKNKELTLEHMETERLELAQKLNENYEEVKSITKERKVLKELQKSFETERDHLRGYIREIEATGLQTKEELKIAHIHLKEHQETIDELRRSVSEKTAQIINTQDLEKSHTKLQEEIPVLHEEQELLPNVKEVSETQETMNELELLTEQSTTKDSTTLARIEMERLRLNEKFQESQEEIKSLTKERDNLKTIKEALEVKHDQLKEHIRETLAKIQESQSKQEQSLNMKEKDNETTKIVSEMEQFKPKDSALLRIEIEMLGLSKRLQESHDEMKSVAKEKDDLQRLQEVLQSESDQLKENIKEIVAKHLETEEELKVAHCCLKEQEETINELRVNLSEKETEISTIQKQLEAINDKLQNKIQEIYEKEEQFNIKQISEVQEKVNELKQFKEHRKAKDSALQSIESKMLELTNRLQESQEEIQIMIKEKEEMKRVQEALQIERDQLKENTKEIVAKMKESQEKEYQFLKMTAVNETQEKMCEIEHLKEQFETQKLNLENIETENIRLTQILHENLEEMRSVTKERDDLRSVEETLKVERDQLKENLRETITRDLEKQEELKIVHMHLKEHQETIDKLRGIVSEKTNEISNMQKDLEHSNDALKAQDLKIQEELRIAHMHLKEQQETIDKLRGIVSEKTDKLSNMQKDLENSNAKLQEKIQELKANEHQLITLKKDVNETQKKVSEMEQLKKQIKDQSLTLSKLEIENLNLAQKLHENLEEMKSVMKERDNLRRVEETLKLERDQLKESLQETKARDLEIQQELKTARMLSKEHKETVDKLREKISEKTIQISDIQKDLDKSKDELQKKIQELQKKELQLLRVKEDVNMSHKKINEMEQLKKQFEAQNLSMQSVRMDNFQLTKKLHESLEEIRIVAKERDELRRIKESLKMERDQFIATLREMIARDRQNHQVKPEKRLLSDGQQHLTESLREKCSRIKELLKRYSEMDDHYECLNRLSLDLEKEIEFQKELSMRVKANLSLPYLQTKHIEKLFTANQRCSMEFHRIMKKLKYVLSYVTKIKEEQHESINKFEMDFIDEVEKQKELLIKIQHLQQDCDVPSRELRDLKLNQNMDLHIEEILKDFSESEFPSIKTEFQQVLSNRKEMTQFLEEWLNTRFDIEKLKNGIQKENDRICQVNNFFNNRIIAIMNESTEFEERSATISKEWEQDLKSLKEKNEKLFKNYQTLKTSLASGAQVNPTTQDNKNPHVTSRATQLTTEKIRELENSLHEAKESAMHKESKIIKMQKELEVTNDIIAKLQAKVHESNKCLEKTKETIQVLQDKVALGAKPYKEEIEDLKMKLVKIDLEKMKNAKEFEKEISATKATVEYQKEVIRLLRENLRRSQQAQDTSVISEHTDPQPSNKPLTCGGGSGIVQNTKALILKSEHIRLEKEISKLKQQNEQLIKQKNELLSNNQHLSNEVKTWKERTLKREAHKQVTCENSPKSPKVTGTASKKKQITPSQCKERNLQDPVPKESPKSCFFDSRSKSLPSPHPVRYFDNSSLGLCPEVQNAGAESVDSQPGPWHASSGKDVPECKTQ

CC(C)Oc1ccc(C(=O)N[C@H](CNC(=O)CN(C)C)Cc2ccc(-c3cn4cccc([C@H](C)O)c4n3)cc2)cc1Cl [GSK-923295A]
IC50 [1]: 2080 nM | Ki [2]: 3.2 nM | GI50 [3]: 23 nM | GI50 [4]: 97 nM | GI50 [5]: 29 nM | GI50 [6]: 23 nM | GI50 [7]: 30 nM | GI50 [8]: 32 nM | GI50 [9]: 54 nM | GI50 [10]: 30 nM | GI50 [11]: 35 nM | GI50 [12]: 40 nM | GI50 [13]: 47 nM | GI50 [14]: 54 nM | GI50 [15]: 26 nM | GI50 [16]: 26 nM | GI50 [17]: 31 nM | GI50 [18]: 35 nM | GI50 [19]: 25 nM | GI50 [20]: 18 nM | Activity [21]: 2.23 | Activity [22]: 2.93 | Activity [23]: 2.42 | Activity [24]: 1.89 | Activity [25]: 3.66 | Activity [26]: 2.04 | Activity [27]: 2.9 | Activity [28]: 2.26 | Activity [29]: 1.2 | Activity [30]: 2.08 | Activity [31]: 1.56 | Activity [32]: 3.26 | Activity [33]: 1.32 | Activity [34]: 2.08 | Activity [35]: 2.88 | Activity [36]: 1.12 | Time [37]: 37.2 days | Activity [38]: 20% | Activity [39]: 194%
